Measured values taken from article PMC3727929 (Molecular Biology of the Cell, 2013).
“Also recorded” adds a separate entry of the source. Values belong to the molecule of their own block, whether it stands above or below them.

Experiments:
[1] = target: Dyn1 (S. cerevisiae cytoplasmic dynein heavy chain), full length, ZZ-TEV-GFP and HaloTag tagged (S. cerevisiae) (UniProt P36022); experiment: single-molecule TIRF fluorescence intensity analysis
Dyn2 = Dyn2 (Saccharomyces cerevisiae, UniProt Q02647); experiment: Western blot of Dyn2 copurifying with Dyn1; type: binding, S. cerevisiae; details: IgG affinity purification, anti-Dyn2 Western blot, Dyn1 normalized
In short: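 Dyn1 was IgG-bead purified from yeast lysate of WT, dyn2Δ and dyn2Δpac11Δ strains (lysis pH 7.4, 100 μM MgATP, beads 1 h at 4°C) and TEV-released at 16°C for 1 h. Dyn1 was quantified by Krypton-stained SDS–PAGE against BSA standards, then equal Dyn1 amounts were loaded. Blots used rabbit anti-Dyn2 (1:200), anti-Myc for Pac11 (1:2000) and Alexa Fluor 680 anti-rabbit secondary (1:5000).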

Pac11-Myc = experiment: Single-molecule Dyn1-Pac11 colocalization assay; type: binding, S. cerevisiae; details: pH 7.2, motors diluted as for motility assays (∼1 nM)
In short: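 Glass flow chamber from HNO3/NaOH-cleaned coverslip. Sequential steps: Cy5-labelled rabbit anti-Myc diluted 10,000× in 30 mM HEPES, 2 mM MgCl2, 1 mM EGTA, 0.5 mg/ml BSA (pH 7.2), 2 min; blocking buffer with 5 mg/ml BSA and 1 mg/ml β-casein, 5 min; TMR-HaloTag-labelled, TEV-released Dyn1 in blocking buffer, 5 min; second round of antibody, 5 min. Cy5–TMR spot colocalization scored.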

microtubules = details: full-length dynein, HaloTag-TMR labeled; ref Reck-Peterson et al., 2006; cited from earlier work
[2] = Solubility of Dyn2 constructs on concentration; type: physicochemical; details: buffer A, pH 6.8; WT 6.0 mg/ml, H58K 10.0 mg/ml, F76K/Y78E 6.0 mg/ml
[3] = target: Dyn2 (S. cerevisiae dynein light chain), wild type, full length (S. cerevisiae, UniProt Q02647 1-92); experiment: ITC

stoichiometry N [1]: 2
Molecule: Dyn1 (S. cerevisiae cytoplasmic dynein heavy chain), full length, ZZ-TEV-GFP and HaloTag tagged, P36022 1-4092

Molecule: Dyn1 purified from dyn2Δ: TMR-labeled Dyn1 purified from VY263 with dyn2Δ
Dyn2 copurified with Dyn1 (Dyn2): absence of Dyn2
colocalization of Dyn1 with Pac11-Myc (in words) (Pac11-Myc): did not reveal any associated Pac11; also recorded: do not show significant TMR-Cy5 colocalization

Molecule: Dyn1 purified from dyn2Δpac11Δ
Dyn2 copurified with Dyn1 (Dyn2): absence of Dyn2
colocalization of Dyn1 with Pac11-Myc (in words) (Pac11-Myc): did not reveal any associated Pac11; also recorded: do not show significant TMR-Cy5 colocalization

Molecule: Dyn1: full-length dynein labeled at its C-terminus with the HaloTag and covalently bound to tetramethylrhodamine (TMR)
average run length (microtubules): 1.7 μm

Molecule: Dyn2 F76K/Y78E
solubility during concentration step [2]: remained soluble

Molecule: Dyn2 H58K
solubility during concentration step [2]: remained soluble

Kd [3]: 620 nM
dH [3]: -5.17 ± 0.139 kcal/mol
stoichiometry N [3]: 1.05 ± 0.02 sites
Molecule: ITYDKGIQTDQ [Pac11 peptide 2 (second Dyn2-binding site of Pac11, residues 75-85)]
